Test results reported in ChEMBL document CHEMBL1154688, “Selective Kv1.5 blockers: development of (R)-1-(methylsulfonylamino)-3-[2-(4-methoxyphenyl)ethyl]-4-(4-methoxyphenyl)-2-imidazolidinone (KVI-020/WYE-160020) as a potential treatment for atrial arrhythmia” (J Med Chem, 2009).
≈ marks a conversion by molar mass, not a printed value.

Legend:
[1] = biological target: Potassium voltage-gated channel subfamily A member 5 (Homo sapiens, UniProt P22460); test: Inhibition of human Kv1.5 expressed in CHO cells by patch-clamp technique; format: cell-based
Sequence of Potassium voltage-gated channel subfamily A member 5 (P22460 whole entry): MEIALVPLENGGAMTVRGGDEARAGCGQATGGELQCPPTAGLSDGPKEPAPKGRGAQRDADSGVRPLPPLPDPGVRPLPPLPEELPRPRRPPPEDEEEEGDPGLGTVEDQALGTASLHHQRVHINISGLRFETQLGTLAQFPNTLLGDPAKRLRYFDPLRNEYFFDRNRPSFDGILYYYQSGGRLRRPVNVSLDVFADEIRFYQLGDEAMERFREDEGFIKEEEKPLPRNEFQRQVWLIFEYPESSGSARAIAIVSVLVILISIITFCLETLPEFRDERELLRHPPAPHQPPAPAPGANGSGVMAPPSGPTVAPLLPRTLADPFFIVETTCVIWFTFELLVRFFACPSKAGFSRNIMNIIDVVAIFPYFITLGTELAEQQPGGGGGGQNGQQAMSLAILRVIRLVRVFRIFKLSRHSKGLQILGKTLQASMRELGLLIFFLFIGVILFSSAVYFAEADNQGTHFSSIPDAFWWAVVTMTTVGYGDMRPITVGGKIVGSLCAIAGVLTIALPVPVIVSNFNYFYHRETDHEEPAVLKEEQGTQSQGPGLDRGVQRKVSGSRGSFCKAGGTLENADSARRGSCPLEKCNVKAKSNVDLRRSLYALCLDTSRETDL
How it was run: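 Human Kv1.5 stably expressed in CHO cells. IC50 was determined by automated patch clamp on the IonWorks platform.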

[2] = biological target: Voltage-gated inwardly rectifying potassium channel KCNH2 (Homo sapiens, UniProt Q12809); test: Inhibition of human ERG by patch-clamp technique
Sequence of Voltage-gated inwardly rectifying potassium channel KCNH2 (Q12809 whole entry): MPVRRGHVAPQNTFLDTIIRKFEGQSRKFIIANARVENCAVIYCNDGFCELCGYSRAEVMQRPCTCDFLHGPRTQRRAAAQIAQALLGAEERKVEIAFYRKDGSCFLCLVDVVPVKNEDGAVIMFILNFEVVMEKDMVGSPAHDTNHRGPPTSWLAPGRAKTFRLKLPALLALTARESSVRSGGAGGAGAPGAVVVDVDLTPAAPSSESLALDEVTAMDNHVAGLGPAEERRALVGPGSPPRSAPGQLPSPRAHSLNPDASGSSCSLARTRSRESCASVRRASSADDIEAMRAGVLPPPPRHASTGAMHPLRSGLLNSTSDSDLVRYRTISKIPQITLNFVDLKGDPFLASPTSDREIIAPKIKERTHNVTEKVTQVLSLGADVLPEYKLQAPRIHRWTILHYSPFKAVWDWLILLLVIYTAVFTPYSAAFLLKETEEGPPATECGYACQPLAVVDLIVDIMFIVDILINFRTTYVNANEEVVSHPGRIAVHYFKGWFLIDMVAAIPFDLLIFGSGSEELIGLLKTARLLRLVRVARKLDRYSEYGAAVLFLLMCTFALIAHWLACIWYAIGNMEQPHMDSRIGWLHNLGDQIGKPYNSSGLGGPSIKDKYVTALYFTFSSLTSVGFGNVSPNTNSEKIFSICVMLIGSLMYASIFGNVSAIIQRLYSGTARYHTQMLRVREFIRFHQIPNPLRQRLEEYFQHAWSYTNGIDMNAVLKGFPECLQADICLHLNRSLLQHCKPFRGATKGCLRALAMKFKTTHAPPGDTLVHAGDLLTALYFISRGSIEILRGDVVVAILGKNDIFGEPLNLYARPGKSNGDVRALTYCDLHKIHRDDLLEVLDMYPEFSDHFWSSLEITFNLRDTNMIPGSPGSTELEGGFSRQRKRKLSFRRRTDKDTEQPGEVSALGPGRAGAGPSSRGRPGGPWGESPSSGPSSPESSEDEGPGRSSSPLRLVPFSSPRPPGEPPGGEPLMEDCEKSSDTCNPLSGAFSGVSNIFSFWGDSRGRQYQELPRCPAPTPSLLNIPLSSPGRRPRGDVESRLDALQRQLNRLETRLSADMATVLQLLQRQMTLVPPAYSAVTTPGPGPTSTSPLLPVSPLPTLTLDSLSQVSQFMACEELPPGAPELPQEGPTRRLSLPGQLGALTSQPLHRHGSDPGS

[3] = Aqueous solubility at pH 7.4 by direct UV method; format: physicochemical; conditions: aqueous medium
How it was run: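 Solubility measured in pH 7.4 buffer with direct UV read-out.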

[4] = Metabolic stability in human liver microsomes assessed as half life; format: ADME, Microsome
How it was run: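 Test compound at 1 μM incubated with 1 mg/mL male beagle dog or male human liver microsomal protein. Half-life was determined from compound loss.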

CYP3A4 = CYP3A4 (Homo sapiens, UniProt P08684); test: Inhibition of CYP3A4 at 3 uM by fluorescent method; format: ADME
Sequence of CYP3A4 (P08684 whole entry): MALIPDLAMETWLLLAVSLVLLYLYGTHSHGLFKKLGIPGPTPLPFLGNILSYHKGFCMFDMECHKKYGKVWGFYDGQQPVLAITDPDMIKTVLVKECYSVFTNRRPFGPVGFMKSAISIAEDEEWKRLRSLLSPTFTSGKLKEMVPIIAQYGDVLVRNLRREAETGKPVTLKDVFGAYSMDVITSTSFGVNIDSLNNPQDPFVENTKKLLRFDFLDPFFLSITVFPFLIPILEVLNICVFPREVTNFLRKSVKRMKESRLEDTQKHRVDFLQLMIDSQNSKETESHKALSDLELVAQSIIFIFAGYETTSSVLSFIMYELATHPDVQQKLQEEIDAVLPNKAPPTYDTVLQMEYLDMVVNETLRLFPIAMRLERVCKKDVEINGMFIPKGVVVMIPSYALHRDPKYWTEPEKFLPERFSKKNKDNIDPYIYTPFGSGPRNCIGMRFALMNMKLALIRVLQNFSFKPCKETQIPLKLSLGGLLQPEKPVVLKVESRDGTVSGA
How it was run: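 CYP3A4 inhibition measured by a fluorescent method.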

COc1ccc(CCN2C(=O)N(NS(C)(=O)=O)CC2c2ccc(C(F)(F)F)cc2)cc1 (stereo not drawn)
IC50 [1]: 0.25 µM
IC50 [2]: 9.1 µM
solubility [3]: 13 µg/mL (≈ 28.4 µM)
half-life [4]: 30 min
inhibition at 3 µM (CYP3A4): 67%

COc1ccc(CCN2C(=O)N(NS(C)(=O)=O)CC2c2ccc(OC(C)C)cc2)cc1 (stereo not drawn)
IC50 [1]: 0.24 µM
IC50 [2]: 17 µM
solubility [3]: 26 µg/mL (≈ 58.1 µM)
half-life [4]: 30 min
inhibition at 3 µM (CYP3A4): 53%

COCCOc1ccc(C2CN(NS(C)(=O)=O)C(=O)N2CCc2ccc(OC)cc2)cc1 (stereo not drawn)
IC50 [1]: 7.45 µM
solubility [3]: 100 µg/mL (≈ 216 µM)
half-life [4]: 30 min
inhibition at 3 µM (CYP3A4): 50%

COc1ccc(CCN2C(=O)N(NS(C)(=O)=O)CC2c2ccc(C)cc2)cc1 (stereo not drawn)
IC50 [1]: 0.24 µM
IC50 [2]: 11.2 µM
solubility [3]: 42 µg/mL (≈ 104 µM)
half-life [4]: 18 min
inhibition at 3 µM (CYP3A4): 58%

COc1ccc([C@H]2CN(NS(C)(=O)=O)C(=O)N2CCc2ccc(OC(F)(F)F)cc2)cc1
IC50 [1]: 0.52 µM
IC50 [2]: 5.6 µM
solubility [3]: 4 µg/mL (≈ 8.45 µM)
half-life [4]: 15 min
inhibition at 3 µM (CYP3A4): 53%

COc1ccc(CCN2C(=O)N(NS(C)(=O)=O)CC2c2ccc(C3CC3)cc2)cc1 (stereo not drawn)
IC50 [1]: 0.16 µM
IC50 [2]: 8.4 µM
solubility [3]: 1 µg/mL (≈ 2.33 µM)
half-life [4]: 30 min
inhibition at 3 µM (CYP3A4): 78%

COc1ccc(CCCN2C(=O)N(NS(C)(=O)=O)C[C@@H]2c2ccc(OC)cc2)cc1
IC50 [1]: 0.1 µM
IC50 [2]: 14.1 µM
solubility [3]: 18 µg/mL (≈ 41.5 µM)
half-life [4]: 29 min
inhibition at 3 µM (CYP3A4): 84%

COc1ccc(CCN2C(=O)N(NS(C)(=O)=O)CC2c2ccc(Cl)cc2)cc1 (stereo not drawn)
IC50 [1]: 0.2 µM
solubility [3]: 4 µg/mL (≈ 9.44 µM)
half-life [4]: 30 min
inhibition at 3 µM (CYP3A4): 27%

COc1ccc(CCN2C(=O)N(NS(C)(=O)=O)CC2c2ccc(C)c(C)c2)cc1 (stereo not drawn)
IC50 [1]: 0.61 µM
IC50 [2]: 15.8 µM
solubility [3]: 17 µg/mL (≈ 40.7 µM)
half-life [4]: 13 min
inhibition at 3 µM (CYP3A4): 77%
